Assay outcomes deposited in PubChem BioAssay by several laboratories.
MC4R ag barr – MC4R agonists recruiting beta-arrestin, primary screen, cell-based, luminescence, agonist arm of biased-ligand search. Melanocortin receptor 4 (Homo sapiens), P32245. U2OS MC4R beta-arrestin complementation; percent of melanotan II response, DMSO zero. activation, % at 8.9 µM. hit rate 0.98% among 360,000. AID 540308, 2011;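 active = activation above a per-plate cutoff, the mean activation of sample wells on that plate plus 3 SD, cut at about 8% in these data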
AI-2 QS modul – Vibrio harveyi AI-2 quorum sensing modulators, primary screen, JMH597 strain, luminescence/OD600 ratio; Vibrio harveyi JMH597 AI-2 luminescence/OD600 ratio, 9 h; hits give low values; strain lacks LuxN and CqsS sensors; 0 = neutral-control median; activity change, % at 7.5 µM; hit rate 0.4% among 300,000; AID 2094, 2009; in the data active = activity change below about -75%, passing the limit was not always enough;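 also: luminescence divided by OD600 gain over 9 h not by final OD600 alone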
MC4R antagonist – MC4R antagonists of cAMP signaling, primary screen, cell-based, TR-FRET, antagonist arm of biased-ligand search; MC4R-expressing cells, MTII-stimulated cAMP, LANCE TR-FRET; inhibition, % at 6.5 µM; hit rate 0.48% among 360,000;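 active = inhibition above its plate's cutoff, the mean of tested wells on that plate plus 3 SD, cut at about 29% in these data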;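 also: 0% = Melanotan II alone and 100% = Melanotan II plus saturating MCL0020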
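Assay system: human MC4R-expressing U2OS cells; reagent: Melanotan II stimulation of cells; dosing: 6.5 µM single dose; timing: compound 30 min, challenge 1 h, detection 1 h; signal: TR-FRET cAMP assay; replicates: one well per compound, no replicates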
NTR1 agonist – agonists of human NTR1, primary screen, imaging, U2OS cells, beta-arrestin-GFP, high content; hit rate 0.17% among 330,000; Neurotensin receptor type 1 (Homo sapiens), P30989; NTR1-U2OS beta-arrestin-GFP spot imaging, agonist mode; AID 493036, 2011; activation, % at 20 µM;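 active = activation at or above 40% of the spot to cytoplasm intensity ratio, with at least 20 cells analyzed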;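 also: 0% = DMSO without peptide and 100% = 100 nM NTR1 peptide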
Target sequence (P30989 whole entry, looked up): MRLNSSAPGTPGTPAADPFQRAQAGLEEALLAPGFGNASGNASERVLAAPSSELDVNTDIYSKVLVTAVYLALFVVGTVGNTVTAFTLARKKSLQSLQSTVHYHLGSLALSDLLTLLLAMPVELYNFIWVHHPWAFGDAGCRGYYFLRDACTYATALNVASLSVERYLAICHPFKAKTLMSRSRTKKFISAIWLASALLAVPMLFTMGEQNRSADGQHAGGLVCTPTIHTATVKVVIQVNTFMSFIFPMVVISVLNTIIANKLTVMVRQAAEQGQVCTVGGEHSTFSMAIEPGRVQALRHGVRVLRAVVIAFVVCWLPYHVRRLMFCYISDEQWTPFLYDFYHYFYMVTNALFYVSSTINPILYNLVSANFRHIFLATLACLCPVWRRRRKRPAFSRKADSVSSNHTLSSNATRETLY
U2OS cAMP counter – nonselective cAMP signaling inhibitors, parental cells, counter-screen for MC4R biased antagonist project, cell-based, TR-FRET, U2OS, forskolin, triplicate; shares compounds with MC4R antagonist; LANCE TR-FRET; inhibition, % at 6.5 µM; hit rate 26% among 1,600;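 active = mean inhibition over triplicates above the low-control well mean plus 3 SD, set per campaign, cut at about 13% in these data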;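 also: signal is single emission at 671 nm which falls as cellular cAMP rises; 0% = forskolin-stimulated wells and 100% = buffer without forskolin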
MC4R antag conf – MC4R cAMP antagonists, retest, confirmation, cell-based, TR-FRET; shares compounds with MC4R antagonist; hit rate 27% among 1,600; inhibition, % at 6.5 µM; MC4R-expressing cells, MTII-stimulated cAMP; in the data active = inhibition above about 29%;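 also: 0% = agonist stimulated wells alone and 100% = agonist stimulated wells plus saturating reference antagonist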
* hit, by the source's call; ? = inconclusive; / = not tested or not shown. Hits are enriched below; roughly 1.8% of the tested compounds scored in any of these assays.

SMILES	MC4R ag barr	AI-2 QS modul	MC4R antagonist	NTR1 agonist	U2OS cAMP counter	MC4R antag conf
CC(=O)Nc1cccc(Oc2cc(C#N)c(C#N)cc2N2CCCCCC2)c1	-0.1	16.7	33.1*	5.2	1.6	10.3
O=C(O)CCn1c(CO)nc2ccccc21	-2.0	26.0	12.8	-0.1	/	/
CCOc1ccc(/C=N/NC(=O)c2ccc(Cn3cc([N+](=O)[O-])cn3)o2)cc1	0.4	48.2	0.6	-1.1	/	/
CC(c1ccco1)N(C(=O)c1ccccc1NS(=O)(=O)c1ccc(Cl)c([N+](=O)[O-])c1)c1ccccn1 (stereo not given)	-1.5	-0.2	39.2*	15.9	6.3	15.9
CCCCc1cc(C(=O)Cc2ccccn2)c(O)cc1O	-1.1	11.2	5.5	0.5	/	/
COCCCN1C2=C(C(=O)CC(C)(C)C2)C(c2ccc(O)c(OC)c2)C2=C1CC(C)(C)CC2=O	-0.5	21.4	-2.0	0.2	/	/
CCOC(=O)c1sc(N2N=C(C)/C(=C\c3ccc(OCC(=O)OC)cc3)C2=O)nc1C	-1.8	42.5	31.1*	9.5	5.2	14.2
O=C(CNC(=O)c1ccc(Oc2ccccc2)cc1)OC1CCCCC1=O (stereo not given)	-1.9	35.5	33.6*	0.1	12.4	24.3
Cc1ccccc1C(=O)N1CCc2c([nH]c3ccccc23)C1C(F)(F)F (stereo not given)	0.1	17.8	36.1*	7.0	3.2	1.9
Cc1cc(C)cc(OCc2ccc(C(=O)N3N=C(C(F)F)CC3(O)C(F)F)o2)c1 (stereo not given)	6.7	21.3	10.3	6.4	/	/
COc1cccc(-n2cnnc2SCC(=O)NC2CC2)c1	0.0	/	5.2	-1.2	/	/
CCOc1ccc(NC(=O)CSc2ccccc2N)cc1	2.8	7.3	31.8*	-0.5	-5.0	-12.2
CCOC(=O)N1CCC(N2CCCC(CO)(Cc3cccc(Cl)c3)C2)CC1 (stereo not given)	3.6	41.2	33.5*	-1.2	-2.6	-14.6
CCOC(=O)C1CCCN(C(=O)C2CCN(S(=O)(=O)c3ccc4ccccc4c3)CC2)C1 (stereo not given)	-3.5	34.2	4.4	-0.3	/	/
O=C(Nc1nc(=O)n(C(=O)C2CC2)s1)c1ccccc1	0.8	24.9	30.5*	-0.7	0.6	-1.9
O=C(Oc1ccccc1)c1ccccc1	-1.1	/	5.0	/	/	/
O=C(C1=C(O)C(=O)N(c2nccs2)C1c1ccccc1)c1cc2ccccc2o1 (stereo not given)	0.5	4.0	49.4*	1.4	18.7*	30.5*
COc1ccc(NC(=O)CN2C(=O)CSC(C)C2=O)c(OC)c1 (stereo not given)	-0.3	13.7	5.4	-2.2	/	/
O=C(Nc1ccc(Cl)cn1)C1CCCN(c2ncnc3c2nc2n3CCCCC2)C1 (stereo not given)	-0.6	-4.8	30.4*	5.9	-1.9	7.3
O=C(CCc1nc(-c2ccccc2Cl)no1)NCCc1ccccc1	1.0	9.8	28.7*	-0.1	-1.4	1.9
CC(=O)c1cc2c(cc1NC(=O)Cc1ccsc1)OCO2	-0.9	/	1.2	-0.6	/	/
Cc1cccc(C)c1NC(=O)CNC(=O)c1ccc(COc2ccccc2)cc1	0.0	/	14.2	1.8	/	/
CCNC1=C(Cl)C(=O)c2ccccc2C1=O	2.9	-10.1	-21.5	0.0	/	/
CN(CC(=O)Nc1ccc(F)cc1)C(=O)C1CCCC1	-0.6	/	3.7	1.2	/	/
O=C(O)c1ccc(NC(=O)c2ccc(COc3ccccc3)o2)cc1	2.6	39.6	28.7*	-0.5	-1.1	-14.0
SMILES	MC4R ag barr	AI-2 QS modul	MC4R antagonist	NTR1 agonist	U2OS cAMP counter	MC4R antag conf
CCC(=O)Nc1cccc(-c2nc3ccc(C)cc3o2)c1	0.0	-1.6	3.8	5.0	/	/
CC(C)(C)C1=CC(=Nc2ccccc2N)C=C(C(C)(C)C)C1=O	-1.2	-4.7	22.8	-1.4	/	/
O=C1CN(C(=O)CSc2nc3cc(Cl)ccc3c(=O)n2Cc2ccccc2)c2ccccc2N1	-5.4	20.8	13.7	-0.3	/	/
Cc1ccc(NC2=C(CC(=O)O)C(c3ccccc3)N(c3ccc(C)cc3)C2=O)cc1 (stereo not given)	2.8	14.8	30.9*	3.1	-3.8	2.5
Cc1c(C(=O)NCc2ccc3c(c2)OCCO3)sc(=O)n1Cc1ccccc1C(F)(F)F	4.0	/	10.7	/	/	/
CCCC1=[N+](CC(=O)c2ccccc2)CCn2cccc21	-1.2	24.7	28.8*	-0.8	2.0	4.4
O=C(CCc1nnc2ccc(NCc3ccco3)nn12)Nc1ccc(F)cc1	-2.9	28.5	4.4	2.0	/	/
CCC1(c2ccccc2)NC(=O)N(CC#N)C1=O (stereo not given)	-1.3	7.9	28.8*	0.4	4.3	5.8
O=C1CSC(c2ccncc2)N1Cc1ccccc1 (stereo not given)	-0.8	6.1	-1.8	3.8	/	/
O=C(/C(=C\c1ccccc1)c1nc2ccccc2[nH]1)c1ccc(Cl)cc1	0.7	30.1	4.0	15.8	/	/
Cc1cc(NC(=O)CN2C(=O)NC(C)(c3ccc(OC(F)F)cc3)C2=O)no1 (stereo not given)	0.5	-74.2	-1.7	2.3	/	/
O=C(Nc1ccccc1)C1=C(c2ccccc2)S(=O)(=O)CCS1(=O)=O	-1.4	?	46.9*	/	27.6*	36.9*
COc1ccc2c(=O)c(-c3ccc(C)cc3)c(-c3ccccc3)oc2c1	-0.5	/	6.5	5.6	/	/
COc1ccccc1/C=C/C=N/n1c(-c2ccccc2)n[nH]c1=S	8.2	-10.2	20.1	5.0	/	/
COc1cccc(CNC(=O)COC(=O)CCS(=O)(=O)c2ccc(C)cc2)c1	-1.9	/	30.1*	-1.1	0.1	10.1
CCOC(=O)COc1ccccc1/C=C\[N+](=O)[O-]	-5.0	-89.8*	29.4*	/	37.1*	43.7*
Cc1cc(N2CCN(C)CC2)nc(=S)[nH]1	-1.5	6.1	29.0*	-0.5	0.4	-4.3
COCc1ccc(C(=O)Nc2ccc(C(=O)O)cc2)o1	-1.1	7.0	-0.1	-0.6	/	/
O=C(CN1C(=O)C2CC=CCC2C1=O)N1CCN(c2ccc([N+](=O)[O-])cc2)CC1 (stereo not given)	0.9	25.2	30.6*	-0.1	-4.3	-17.4
COc1ccc(NC(=O)Nc2cccc3c2O[C@H](CN(C)C(=O)Nc2ccc(C(F)(F)F)cc2)[C@@H](C)CN([C@H](C)CO)C3=O)cc1	-0.1	/	34.8*	1.2	1.1	19.0
